Source: ChEMBL document CHEMBL1133127, “Activation of antibacterial prodrugs by peptide deformylase” (Bioorg Med Chem Lett, 2000)

Columns and labels:
[1] = Half-life was determined; assay type: ADME; conditions: human
Method in brief: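 Deformylated intermediate cyclizes to diketopiperazine, releasing FdU. Followed by C18 HPLC at 214 nm after PDF treatment in 20 mM sodium phosphate pH 7.4. First-order fit of ln(A0/A) versus time; half-life taken from the fit.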

[2] = test system: Escherichia coli; experiment: The compound was tested for its antibacterial activity against Escherichia coli BL21(DE3) cells in luria broth; assay type: functional, organism-based
[3] = test system: Escherichia coli; experiment: The compound was tested for activation by purified Escherichia coli PDF in vitro by measuring deformylation at pH 7.4; assay type: functional
Method in brief: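 Purified E. coli PDF added to prodrug (~1 mM) in 20 mM sodium phosphate pH 7.4. Aliquots taken over time and quenched with equal volume 100 mM TFA. Analysed by C18 HPLC at 214 nm; kcat/KM derived from deformylation to intermediate.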

[4] = test system: Escherichia coli; experiment: Compound was tested for its antibacterial activity against Escherichia coli BL21(DE3) cells in luria broth; assay type: functional, organism-based
[5] = test system: Staphylococcus epidermidis; experiment: The compound was tested for its antibacterial activity against Staphylococcus epidermidis.; assay type: functional, organism-based
[6] = test system: Staphylococcus epidermidis; experiment: Compound was tested for its antibacterial activity against Staphylococcus epidermidis; assay type: functional, organism-based

Work on `CSCC[C@H](NC=O)C(=O)N1CCC[C@H]1C(=O)OCC1OC(n2cc(F)c(=O)[nH]c2=O)CC1O` (some centres not stated) yielded a half-life [1] of 4.68 min and an IC50 [2] of over 100 µM.
Compound `CSCC[C@H](NC=O)C(=O)N1CCC[C@@H]1C(=O)OCC1OC(n2cc(F)c(=O)[nH]c2=O)CC1O` (some centres not stated) has a half-life [1] of 15.2 min and an IC50 [2] of over 100 µM.
Compound `CSCC[C@H](NC=O)C(=O)N(C)[C@@H](CC(C)C)C(=O)OCC1OC(n2cc(F)c(=O)[nH]c2=O)CC1O` (some centres not stated) has a half-life [1] of 2.07 min, a k cat/Km [3] of 1650 M⁻¹ s⁻¹ and an IC50 [2] of over 100 µM.
Work on `CSCC[C@H](NC=O)C(=O)NC(C)(C)C(=O)OCC1OC(n2cc(F)c(=O)[nH]c2=O)CC1O` (some centres not stated) yielded a half-life [1] of 51.1 min, an IC50 [4] of over 100 µM and an IC50 [5] of 50 µM. For the same compound, the k cat/Km [3] was 28900 M⁻¹ s⁻¹ and the IC50 [6] was about 50 µM.
